Reference: ChEMBL document CHEMBL1147968, “Novel lbeta-methylcarbapenems having cyclic sulfonamide moieties: synthesis and evaluation of in vitro antibacterial activity” (2007)
≈ marks a conversion by molar mass, not a printed value.

Columns and labels:
Enterococcus faecium = assay: Antibacterial activity against Streptococcus faecium 77A after 18 to 24 hrs by agar dilution method; type: functional
Procedure, shortened: (§1)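 MICs were determined by agar dilution on test agar. An overnight tryptosoy broth culture was diluted in the same broth to about 10⁶ cells/mL and spotted with an inoculating device onto agar containing serial twofold dilutions of compound. Plates were incubated at 37 °C for 18–20 h, and the MIC was the lowest concentration with no visible growth.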

Streptococcus agalactiae [1] = assay: Antibacterial activity against Streptococcus agalactiae B after 18 to 24 hrs by agar dilution method; type: functional; procedure, shortened: as §1
Enterococcus durans = assay: Antibacterial activity against Streptococcus durans D after 18 to 24 hrs by agar dilution method; type: functional; procedure, shortened: as §1
Salmonella paratyphi = assay: Antibacterial activity against Salmonella paratyphi A after 18 to 24 hrs by agar dilution method; type: functional, Salmonella enterica subsp. enterica serovar Paratyphi A; details: Salmonella enterica
Procedure, shortened: (§2)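 Agar dilution on test agar with serial twofold dilutions of compound. Overnight tryptosoy broth cultures diluted in the same broth to about 10⁶ cells/mL, then applied with an inoculating device. Plates incubated at 37 °C for 18–20 h.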

Priestia megaterium = assay: Antibacterial activity against Bacillus megaterium after 18 to 24 hrs by agar dilution method; type: functional; procedure, shortened: as §1
Pseudomonas aeruginosa [2] = assay: Antibacterial activity against Pseudomonas aeruginosa 9027 after 18 to 24 hrs by agar dilution method; type: functional; procedure, shortened: as §1
Staphylococcus aureus [3] = assay: Antibacterial activity against Staphylococcus aureus 1218 after 18 to 24 hrs by agar dilution method; type: functional; procedure, shortened: as §1
Staphylococcus = assay: Antibacterial activity against coagulase negative Staphylococcus after 18 to 24 hrs by agar dilution method; type: functional
Procedure, shortened: (§3)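 Agar dilution on test agar holding serial twofold dilutions of compound. Overnight tryptosoy broth cultures were diluted in the same broth to about 10⁶ cells/mL and spotted with an inoculating device. Plates were incubated at 37 °C for 18–20 h.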

Enterococcus faecalis = assay: Antibacterial activity against Enterococcus faecalis 2347 after 18 to 24 hrs by agar dilution method; type: functional; procedure, shortened: as §1
Streptococcus pyogenes = assay: Antibacterial activity against Streptococcus pyogenes 9889 after 18 to 24 hrs by agar dilution method; type: functional; procedure, shortened: as §3
Streptococcus agalactiae [4] = assay: Antibacterial activity against Streptococcus agalactiae 32 after 18 to 24 hrs by agar dilution method; type: functional; procedure, shortened: as §1
Streptococcus pneumoniae = assay: Antibacterial activity against Streptococcus pneumoniae 0025 after 18 to 24 hrs by agar dilution method; type: functional; procedure, shortened: as §1
Haemophilus influenzae = assay: Antibacterial activity against Haemophilus influenzae 1210 after 18 to 24 hrs by agar dilution method; type: functional; procedure, shortened: as §1
Escherichia coli [5] = assay: Antibacterial activity against Escherichia coli 04 after 18 to 24 hrs by agar dilution method; type: functional; procedure, shortened: as §1
Klebsiella pneumoniae [6] = assay: Antibacterial activity against Klebsiella pneumoniae 523 after 18 to 24 hrs by agar dilution method; type: functional; procedure, shortened: as §1
Citrobacter freundii = assay: Antibacterial activity against Citrobacter freundii 323 after 18 to 24 hrs by agar dilution method; type: functional; procedure, shortened: as §1
Enterobacter cloacae [7] = assay: Antibacterial activity against Enterobacter cloacae 34 after 18 to 24 hrs by agar dilution method; type: functional; procedure, shortened: as §1
Serratia marcescens [8] = assay: Antibacterial activity against Serratia marcescens 3349 after 18 to 24 hrs by agar dilution method; type: functional; procedure, shortened: as §1
Acinetobacter baumannii = assay: Antibacterial activity against Acinetobacter baumannii 2289 after 18 to 24 hrs by agar dilution method; type: functional; procedure, shortened: as §1
Pseudomonas aeruginosa [9] = assay: Antibacterial activity against Pseudomonas aeruginosa 5455 after 18 to 24 hrs by agar dilution method; type: functional; procedure, shortened: as §1
Staphylococcus aureus [10] = assay: Antibacterial activity against Staphylococcus aureus giorgio after 18 to 24 hrs by agar dilution method; type: functional; procedure, shortened: as §1
Staphylococcus aureus [11] = assay: Antibacterial activity against Staphylococcus aureus 209P after 18 to 24 hrs by agar dilution method; type: functional; procedure, shortened: as §1
Staphylococcus aureus [12] = assay: Antibacterial activity against Staphylococcus aureus 503 after 18 to 24 hrs by agar dilution method; type: functional; procedure, shortened: as §1
Micrococcus luteus = assay: Antibacterial activity against Micrococcus luteus ATCC 9341 after 18 to 24 hrs by agar dilution method; type: functional; procedure, shortened: as §1
Pseudomonas aeruginosa [13] = assay: Antibacterial activity against Pseudomonas aeruginosa 77/2 after 18 to 24 hrs by agar dilution method; type: functional; procedure, shortened: as §1
Pseudomonas aeruginosa [14] = assay: Antibacterial activity against Pseudomonas aeruginosa 110/2 after 18 to 24 hrs by agar dilution method; type: functional; procedure, shortened: as §1
Pseudomonas aeruginosa [15] = assay: Antibacterial activity against Pseudomonas aeruginosa 880/2 after 18 to 24 hrs by agar dilution method; type: functional; procedure, shortened: as §1
Burkholderia cepacia = assay: Antibacterial activity against Pseudomonas cepacia after 18 to 24 hrs by agar dilution method; type: functional; procedure, shortened: as §1
Escherichia coli [16] = assay: Antibacterial activity against Escherichia coli 086 after 18 to 24 hrs by agar dilution method; type: functional; procedure, shortened: as §1
Escherichia coli [17] = assay: Antibacterial activity against Escherichia coli 0114 after 18 to 24 hrs by agar dilution method; type: functional; procedure, shortened: as §1
Escherichia coli [18] = assay: Antibacterial activity against Escherichia coli 0126 after 18 to 24 hrs by agar dilution method; type: functional; procedure, shortened: as §1
Escherichia coli [19] = assay: Antibacterial activity against Escherichia coli V6311/65 after 18 to 24 hrs by agar dilution method; type: functional; procedure, shortened: as §1
Escherichia coli [20] = assay: Antibacterial activity against Escherichia coli TEM after 18 to 24 hrs by agar dilution method; type: functional; procedure, shortened: as §1
Escherichia coli [21] = assay: Antibacterial activity against Escherichia coli 1507 after 18 to 24 hrs by agar dilution method; type: functional; procedure, shortened: as §1
Salmonella typhimurium = assay: Antibacterial activity against Salmonella Typhimurium after 18 to 24 hrs by agar dilution method; type: functional, Salmonella enterica subsp. enterica serovar Typhimurium; details: Salmonella enterica; procedure, shortened: as §1
Salmonella typhi = assay: Antibacterial activity against Salmonella typhi after 18 to 24 hrs by agar dilution method; type: functional, Salmonella enterica subsp. enterica serovar Typhi; details: Salmonella enterica; procedure, shortened: as §2
Salmonella = assay: Antibacterial activity against Salmonella orion after 18 to 24 hrs by agar dilution method; type: functional; procedure, shortened: as §1
[22] = Antibacterial activity against Salmonella give after 18 to 24 hrs by agar dilution method; type: functional, Salmonella enterica subsp. enterica serovar Give; details: Salmonella enterica; procedure, shortened: as §1
Serratia marcescens [23] = assay: Antibacterial activity against Serratia marcescens 370 after 18 to 24 hrs by agar dilution method; type: functional; procedure, shortened: as §1
Klebsiella pneumoniae [24] = assay: Antibacterial activity against Klebsiella pneumoniae 477 after 18 to 24 hrs by agar dilution method; type: functional; procedure, shortened: as §1
Proteus mirabilis [25] = assay: Antibacterial activity against Proteus mirabilis 112/3 after 18 to 24 hrs by agar dilution method; type: functional; procedure, shortened: as §1
Enterobacter cloacae [26] = assay: Antibacterial activity against Enterobacter cloacae after 18 to 24 hrs by agar dilution method; type: functional; procedure, shortened: as §1
Enterobacter cloacae [27] = assay: Antibacterial activity against Enterobacter cloacae 417 after 18 to 24 hrs by agar dilution method; type: functional; procedure, shortened: as §1
Serratia marcescens [28] = assay: Antibacterial activity against Serratia marcescens 6093 after 18 to 24 hrs by agar dilution method; type: functional; procedure, shortened: as §1
Serratia marcescens [29] = assay: Antibacterial activity against Serratia marcescens 14273 after 18 to 24 hrs by agar dilution method; type: functional; procedure, shortened: as §1
Proteus mirabilis [30] = assay: Antibacterial activity against Proteus mirabilis 174/3 after 18 to 24 hrs by agar dilution method; type: functional; procedure, shortened: as §1
Proteus vulgaris = assay: Antibacterial activity against Proteus vulgaris 868 after 18 to 24 hrs by agar dilution method; type: functional; procedure, shortened: as §1
Providencia rettgeri [31] = assay: Antibacterial activity against Proteus rettgeri 936 after 18 to 24 hrs by agar dilution method; type: functional; procedure, shortened: as §1
Providencia rettgeri [32] = assay: Antibacterial activity against Proteus rettgeri 937 after 18 to 24 hrs by agar dilution method; type: functional; procedure, shortened: as §1
Pasteurella multocida = assay: Antibacterial activity against Pasteurella multocida after 18 to 24 hrs by agar dilution method; type: functional; procedure, shortened: as §1
Trueperella pyogenes = assay: Antibacterial activity against Corynebacterium pyogenes after 18 to 24 hrs by agar dilution method; type: functional; procedure, shortened: as §1
[33] = test system: Corynebacterium diphtheriae; assay: Antibacterial activity against Corynebacterium diphtheriae after 18 to 24 hrs by agar dilution method; type: functional; procedure, shortened: as §1
Bacillus subtilis = assay: Antibacterial activity against Bacillus subtilis ATCC 6633 after 18 to 24 hrs by agar dilution method; type: functional; procedure, shortened: as §1
[34] = Antibacterial activity against Salmonella oranienburg after 18 to 24 hrs by agar dilution method; type: functional, Salmonella enterica subsp. enterica serovar Oranienburg; details: Salmonella enterica; procedure, shortened: as §1

C[C@@H](O)C1C(=O)N2C(C(=O)O)=C(S[C@@H]3CN[C@H](CN4CCCN(C)S4(=O)=O)C3)[C@H](C)C12 (some centres undefined)
MIC (Enterococcus faecium): < 0.01 µg/mL | MIC (Streptococcus agalactiae [1]): 0.02 µg/mL (≈ 0.0421 µM) | MIC (Enterococcus durans): 0.1 µg/mL (≈ 0.211 µM) | MIC (Salmonella paratyphi): 0.05 µg/mL (≈ 0.105 µM) | MIC (Priestia megaterium): 0.05 µg/mL (≈ 0.105 µM) | MIC (Pseudomonas aeruginosa [2]): 1.6 µg/mL (≈ 3.37 µM) | MIC (Staphylococcus aureus [3]): 6.25 µg/mL (≈ 13.2 µM) | MIC (Staphylococcus): 0.049 µg/mL (≈ 0.103 µM) | MIC (Enterococcus faecalis): 3.12 µg/mL (≈ 6.57 µM) | MIC (Streptococcus pyogenes): < 0.01 µg/mL | MIC (Streptococcus agalactiae [4]): < 0.01 µg/mL | MIC (Streptococcus pneumoniae): 0.01 µg/mL (≈ 0.0211 µM) | MIC (Haemophilus influenzae): 3.12 µg/mL (≈ 6.57 µM) | MIC (Escherichia coli [5]): 0.025 µg/mL (≈ 0.0527 µM) | MIC (Klebsiella pneumoniae [6]): 0.025 µg/mL (≈ 0.0527 µM) | MIC (Citrobacter freundii): 0.025 µg/mL (≈ 0.0527 µM) | MIC (Enterobacter cloacae [7]): 0.025 µg/mL (≈ 0.0527 µM) | MIC (Serratia marcescens [8]): 0.049 µg/mL (≈ 0.103 µM) | MIC (Acinetobacter baumannii): 3.12 µg/mL (≈ 6.57 µM) | MIC (Pseudomonas aeruginosa [9]): 1.56 µg/mL (≈ 3.29 µM) | MIC (Staphylococcus aureus [10]): 0.05 µg/mL (≈ 0.105 µM) | MIC (Staphylococcus aureus [11]): 0.02 µg/mL (≈ 0.0421 µM) | MIC (Staphylococcus aureus [12]): 0.01 µg/mL (≈ 0.0211 µM) | MIC (Micrococcus luteus): 0.02 µg/mL (≈ 0.0421 µM) | MIC (Pseudomonas aeruginosa [13]): 1.6 µg/mL (≈ 3.37 µM) | MIC (Pseudomonas aeruginosa [14]): 0.8 µg/mL (≈ 1.69 µM) | MIC (Pseudomonas aeruginosa [15]): 0.4 µg/mL (≈ 0.843 µM) | MIC (Burkholderia cepacia): 0.4 µg/mL (≈ 0.843 µM) | MIC (Escherichia coli [16]): 0.02 µg/mL (≈ 0.0421 µM) | MIC (Escherichia coli [17]): 0.02 µg/mL (≈ 0.0421 µM) | MIC (Escherichia coli [18]): 0.02 µg/mL (≈ 0.0421 µM) | MIC (Escherichia coli [19]): 0.05 µg/mL (≈ 0.105 µM) | MIC (Escherichia coli [20]): 0.01 µg/mL (≈ 0.0211 µM) | MIC (Escherichia coli [21]): 0.02 µg/mL (≈ 0.0421 µM) | MIC (Salmonella typhimurium): 0.1 µg/mL (≈ 0.211 µM) | MIC (Salmonella typhi): 0.03 µg/mL (≈ 0.0632 µM) | MIC (Salmonella): 0.1 µg/mL (≈ 0.211 µM) | MIC [22]: 0.1 µg/mL (≈ 0.211 µM) | MIC (Serratia marcescens [23]): 0.1 µg/mL (≈ 0.211 µM) | MIC (Klebsiella pneumoniae [24]): 0.05 µg/mL (≈ 0.105 µM) | MIC (Proteus mirabilis [25]): 0.2 µg/mL (≈ 0.421 µM) | MIC (Enterobacter cloacae [26]): 0.01 µg/mL (≈ 0.0211 µM) | MIC (Enterobacter cloacae [27]): 0.02 µg/mL (≈ 0.0421 µM) | MIC (Serratia marcescens [28]): 0.2 µg/mL (≈ 0.421 µM) | MIC (Serratia marcescens [29]): 0.4 µg/mL (≈ 0.843 µM) | MIC (Proteus mirabilis [30]): 0.2 µg/mL (≈ 0.421 µM) | MIC (Proteus vulgaris): 0.4 µg/mL (≈ 0.843 µM) | MIC (Providencia rettgeri [31]): 0.4 µg/mL (≈ 0.843 µM) | MIC (Providencia rettgeri [32]): 0.4 µg/mL (≈ 0.843 µM) | MIC (Pasteurella multocida): 0.05 µg/mL (≈ 0.105 µM) | MIC (Trueperella pyogenes): 0.01 µg/mL (≈ 0.0211 µM) | MIC [33]: 0.01 µg/mL (≈ 0.0211 µM) | MIC (Bacillus subtilis): 0.03 µg/mL (≈ 0.0632 µM) | MIC [34]: 0.1 µg/mL (≈ 0.211 µM)
